Results from paper PMC7025391 (The Lancet. Oncology, 2019).
Like-named read-outs stand apart in the source and are kept apart here.

Key:
[1] = Pharmacokinetics: steady state Cmax of alpelisib and olaparib; format: in vivo, human; details: combination; for Effect of the other drug's dosing on Cmax: dose levels 0-3; for Steady state Cmax compared with monotherapy: day 8, 2 hours post dosing
Summary of the method: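 Blood sampled for alpelisib and olaparib levels on cycle 1 day 1 (time 0) and on days 8 and 15 at 0, 1, 2, 4 and 8 h after dosing both agents. Patients took oral alpelisib once daily and olaparib tablets twice daily, continuously on 28-day cycles, at alpelisib 200–300 mg with olaparib 100–200 mg.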

[2] = system: patients with recurrent EOC or BC; test: Phase 1b 3+3 dose escalation: DLTs, MTD and RP2D; format: in vivo, human
Summary of the method: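 Classic 3+3 design with continuous 28-day cycles: oral alpelisib q.d. plus olaparib tablets b.i.d. Levels were 250/100 mg, 250/200 mg, 300/200 mg and 200/200 mg. Escalation followed 0/3 or 1/6 DLTs in cycle 1, graded by CTCAE v4.03. DLTs were prespecified grade ≥3 treatment-related toxicities. Monitoring was weekly in cycles 1–2, then day 1 of each cycle. Six EOC patients were then expanded at the MTD.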

[3] = system: EOCs that are gBRCAwt but HRD positive and platinum resistant; details: gBRCAwt but HRD positive and platinum resistant EOC; QUADRA study; cited from earlier work
[4] = system: patients; details: olaparib monotherapy, SOLO1 study; cited from earlier work
[5] = system: EOC patients; details: cited from earlier work

Row | Compound | Dose proportionality of drug exposure [1] | Effect of the other drug's dosing on Cmax [1] | Steady state Cmax compared with monotherapy [1] | MTD and RP2D, alpelisib dose ([2]; orally once daily, combined with olaparib 200 mg twice daily) | Response to monotherapy [3] | Fatigue, share of patients [4] | Nausea, share of patients [4] | Vomiting, share of patients [4] | Objective response rate expected from monotherapy ([5]; BRCAwt, platinum-resistant ovarian carcinomas, no ref given) | ORR as monotherapy ([5]; gBRCAwt / BRCAwt platinum resistant patients) | Expected response rate of monotherapy ([5]; platinum resistant gBRCAmut EOC) | Expected response rate of monotherapy ([5]; platinum resistant gBRCAwt EOC) | Expected response rate of monotherapy ([5]; platinum sensitive gBRCAmut EOC) | Expected response rate of monotherapy ([5]; platinum sensitive gBRCAwt EOC) | MTD and RP2D, olaparib dose ([2]; orally twice daily (tablet), combined with alpelisib 200 mg once daily)
1 | Cc1nc(NC(=O)N2CCC[C@H]2C(N)=O)sc1-c1ccnc(C(C)(C)C(F)(F)F)c1 [alpelisib] | increasing proportionally with increasing dose | unaffected by olaparib dosing | comparable to values when testing these agents as monotherapy | 200 mg | – | – | – | – | – | – | – | – | – | – | –
2 | NC(=O)c1cccc2cn(-c3ccc([C@@H]4CCCNC4)cc3)nc12 [niraparib] | – | – | – | – | 10% | – | – | – | – | – | – | – | – | – | –
3 | O=C(c1cc(Cc2n[nH]c(=O)c3ccccc23)ccc1F)N1CCN(C(=O)C2CC2)CC1 [olaparib] | increasing proportionally with increasing dose | unaffected by alpelisib dosing | comparable to values when testing these agents as monotherapy | – | – | 63% | 77% | 40% | 4–5% | ~ 5% | 28% | ~ 5% | ≥ 60% | 50% | 200 mg
